# The source made the active and inactive calls. The calls are words filed in the database; no cut-off is given here.
# Assays:
# PC-12 [1] = test: Neuroprotective activity against etoposide-induced apoptosis in rat PC12 cells assessed as increase in Bcl2/Bax ratio at 3 uM pretreated for 4 hrs followed by etoposide challenge measured after 24 hrs by Western blot method; format: functional
# Outline: (§1)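 PC12 cells were pretreated 4 h with compound before etoposide and lysed after 24 or 48 h. 50 μg protein was run on 10% SDS gel and blotted. Probes were Bcl-2 (1:1000), Bax (1:500) and actin, with HRP chemiluminescence and densitometric Bcl-2/Bax ratio. n = 2, mean ± SEM.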
# IMR90-c4 [2] = test: Neuroprotective activity against etoposide-induced apoptosis in human IMR90-c4 cells assessed as increase in cell viability at 0.1 to 3 uM pretreated for 4 hrs followed by etoposide challenge measured after 36 hrs by PrestoBlue assay; format: functional, cell-based
# Outline: (§2)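 IMR90-c4 iPSC-derived neurons were plated at 16000 cells/well on poly-D-lysine/laminin and matured. They were pretreated 4 h with compound, then given 15 μg/mL etoposide. Viability was read at 36 h by PrestoBlue fluorescence (ex 560/em 590 nm).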
# [3] = target: T1, Glutamate [NMDA] receptor (Homo sapiens) (UniProt Q05586+Q12879+Q13224+O15399+O60391+Q14957+Q8TCU5); test: Antagonist activity at NMDA receptor in human IMR90-c4 cells assessed as decrease in NMDA-mediated reduction in cell viability at 0.1 to 30 uM by PrestoBlue assay; format: cell-based
# Outline: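 Neurons differentiated from IMR90-c4 iPSCs over roughly 21 days, then challenged with 500 μM NMDA. Viability was read with PrestoBlue. n = 1 with 4 technical replicates; % viability given as mean ± SEM.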
# PC-12 [4] = test: Neuroprotective activity against etoposide-induced apoptosis in rat PC12 cells assessed as increase in Bcl2/Bax ratio at 0.1 uM pretreated for 4 hrs followed by etoposide challenge measured after 48 hrs by Western blot method; format: functional, cell-based; outline: as §1
# PC-12 [5] = test: Induction of autophagy in rat PC12 cells assessed as increase in beclin 1 expression after 24 hrs by Western blot method; format: functional, cell-based
# Outline: (§3)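 PC12 lysates were taken after 24 h of compound treatment. 50 μg protein was run on 10% SDS gel and transferred to nitrocellulose. Blots were blocked in 5% BSA, probed overnight at 4 °C with beclin 1 (1:2000) and actin (1:5000), then HRP secondary. Chemiluminescence was quantified by densitometry.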
# PC-12 [6] = test: Induction of autophagy in rat PC12 cells assessed as increase in beclin 1 expression at 0.1 uM after 24 hrs by Western blot method relative to control; format: functional; outline: as §3
# PC-12 [7] = test: Neuroprotective activity against etoposide-induced apoptosis in rat PC12 cells assessed as increase in Bcl2/Bax ratio at 0.1 uM pretreated for 4 hrs followed by etoposide challenge measured after 24 hrs by Western blot method; format: functional; outline: as §1
# PC-12 [8] = test: Induction of autophagy in rat PC12 cells after 48 hrs by MDC staining-based flow cytometric method; format: functional, cell-based
# Outline: (§4)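 PC12 cells were treated for 48 h and then stained with 0.5 mM monodansylcadaverine for 30 min at 37 °C. Trypsinized cells were pooled with floating cells and resuspended in PBS/1% FBS. 10000 cells were read by flow cytometry in the FITC channel after gating out debris. MDC staining is expressed relative to vehicle.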
# PC-12 [9] = test: Neuroprotective activity against etoposide-induced apoptosis in rat PC12 cells assessed as cell viability at 0.1 uM pretreated for 4 hrs followed by etoposide challenge measured after 48 hrs by PrestoBlue assay relative to control; format: functional; conditions: read-out: Activity
# Outline: (§5)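 PC12 cells were plated at 50000/well on collagen-coated plates and left overnight. They were pretreated 4 h with compound, then given 15 μg/mL etoposide. Viability was read at 48 h by PrestoBlue (ex 560/em 590 nm). n = 3, mean ± SEM, as % viability.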
# PC-12 [10] = test: Neuroprotective activity against H2O2-induced apoptosis in rat PC12 cells assessed as increase in cell viability at 1 to 30 uM after 4 hrs by PrestoBlue assay; format: functional, cell-based
# Outline: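 PC12 cells were exposed to 400 μM H2O2 with compounds at 1–30 μM. Viability was measured after 4 h with PrestoBlue.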
# IMR-90 = test: Neuroprotective activity against etoposide-induced apoptosis in human IMR90-c4 cells assessed as increase in cell viability at 0.1 uM pretreated for 4 hrs followed by etoposide challenge measured after 36 hrs by PrestoBlue assay relative to control; format: functional; outline: as §2
# PC-12 [11] = test: Neuroprotective activity against etoposide-induced apoptosis in rat PC12 cells assessed as increase in Bcl2/Bax ratio at 3 uM pretreated for 4 hrs followed by etoposide challenge measured after 48 hrs by Western blot method; format: functional, cell-based; outline: as §1
# PC-12 [12] = test: Neuroprotective activity against etoposide-induced apoptosis in rat PC12 cells assessed as cell viability at 3 uM pretreated for 4 hrs followed by etoposide challenge measured after 48 hrs by PrestoBlue assay (reference value: 52.13 +/- 1.13%); format: functional; conditions: read-out: Activity; outline: as §5
# [13] = target: T1, Glutamate [NMDA] receptor (Homo sapiens); test: Antagonist activity at NMDA receptor in human IMR90-c4 cells assessed as decrease in NMDA-mediated reduction in cell viability at 30 uM by PrestoBlue assay; format: cell-based
# Outline: (§6)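 IMR90-c4 iPSCs differentiated to neurons (NSC, NPC, then 21 days maturation on poly-D-lysine/laminin). Neurons challenged with 500 μM NMDA. Viability read with PrestoBlue. n = 1 with 4 technical replicates, mean ± SEM.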
# PC-12 [14] = test: Induction of autophagy in rat PC12 cells at 3 uM after 48 hrs by MDC staining-based flow cytometric method relative to control; format: functional; outline: as §4
# [15] = target: T1, Glutamate [NMDA] receptor (Homo sapiens); test: Antagonist activity at NMDA receptor in human IMR90-c4 cells assessed as decrease in NMDA-mediated reduction in cell viability at 0.1 to 10 uM by PrestoBlue assay; format: cell-based; outline: as §6
# PC-12 [16] = test: Neuroprotective activity in rat PC12 cells assessed as decrease in H2O2-induced reactive oxygen species generation at 10 uM by CellROX/DAPI-blue staining-based fluorescence microscopic method; format: functional, cell-based
# Outline: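 PC12 cells were grown in RPMI with 10% horse serum and 5% FBS on collagen-coated plates. ROS was induced with H2O2 and cells exposed to compound. Staining used CellROX green plus DAPI, imaged by fluorescence microscopy at 40×.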
# IMR90-c4 [17] = test: Neuroprotective activity against etoposide-induced apoptosis in human IMR90-c4 cells assessed as increase in cell viability at 10 to 30 uM pretreated for 4 hrs followed by etoposide challenge measured after 36 hrs by PrestoBlue assay; format: functional, cell-based
# Outline: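 Neurons derived from IMR90-c4 iPSCs were seeded at 16000 cells/well on poly-D-lysine/laminin and matured at 37 °C, 5% CO2. Compound pretreatment lasted 4 h before 15 μg/mL etoposide. PrestoBlue fluorescence (ex 560/em 590 nm) was read after 36 h.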
# PC-12 [18] = test: Induction of autophagy in rat PC12 cells assessed as increase in beclin 1 expression at 3 uM after 24 hrs by Western blot method relative to control; format: functional; outline: as §3
# PC-12 [19] = test: Induction of autophagy in rat PC12 cells assessed as increase in beclin 1 expression at 10 uM after 24 hrs by Western blot method relative to control; format: functional; outline: as §3
# PC-12 [20] = test: Induction of autophagy in rat PC12 cells at 10 uM after 48 hrs by MDC staining-based flow cytometric method relative to control; format: functional; outline: as §4
# PC-12 [21] = test: Neuroprotective activity against etoposide-induced apoptosis in rat PC12 cells assessed as increase in cell viability at 0.1 uM pretreated for 4 hrs followed by etoposide challenge measured after 48 hrs by PrestoBlue assay relative to control; format: functional, cell-based; outline: as §5
# [22] = Neuroprotective activity against etoposide-induced apoptosis in human IMR90-c4 cells assessed as increase in cell viability at 3 uM pretreated for 4 hrs followed by etoposide challenge measured after 36 hrs by PrestoBlue assay relative to control; format: functional; outline: as §2
# PC-12 [23] = test: Neuroprotective activity against etoposide-induced apoptosis in rat PC12 cells assessed as cell viability at 0.3 uM pretreated for 4 hrs followed by etoposide challenge measured after 48 hrs by PrestoBlue assay relative to control; format: functional; conditions: read-out: Activity; outline: as §5
# IMR90-c4 [24] = test: Neuroprotective activity against etoposide-induced apoptosis in human IMR90-c4 cells assessed as increase in cell viability at 3 to 30 uM pretreated for 4 hrs followed by etoposide challenge measured after 36 hrs by PrestoBlue assay; format: functional, cell-based; outline: as §2
SMILES,Activity (PC-12 [1]),inhibition [3],Activity (PC-12 [8]),viability at 0.1 µM (PC-12 [9]) [%],Activity (PC-12 [10]),Activity (PC-12 [11]),viability at 3 µM (PC-12 [12]) [%],fold change (FC) (PC-12 [14]),also measured
CCOC(=O)Nc1ccc(NCc2ccc(C(F)(F)F)cc2)nc1N,232%,inactive,Dose-dependent effect,84,inactive,inactive,68.4,–,Activity (IMR90-c4 [2]): Active; Activity (PC-12 [4]): inactive; Activity (PC-12 [5]): Dose-dependent effect; Activity (PC-12 [6]): 18%; Activity (PC-12 [7]): 159%; Activity (IMR-90): 75 - 76%
CCOC(=O)Nc1ccc(NCc2ccc(F)cc2)cc1N [EZOGABINE],64%,–,–,–,Active,inactive,–,2,inhibition [13]: Active; inhibition [15]: inactive; Activity (PC-12 [16]): Active; Activity (IMR90-c4 [17]): Active
CCCCCCOC(=O)Nc1ccc(NCc2ccc(F)cc2)nc1N,–,–,–,–,–,–,78.5,–,–
C=CCOC(=O)Nc1ccc(NCc2ccc(F)cc2)nc1N,150%,inactive,–,–,inactive,inactive,84.9,2,Activity (PC-12 [16]): inactive
CCOC(=O)Nc1ccc(NCc2ccc(Cl)cc2)nc1N,inactive,inactive,Dose-dependent effect,–,inactive,inactive,64.3,>5,Activity (PC-12 [18]): -20%; Activity (PC-12 [19]): 104%; fold change (FC) (PC-12 [20]): >12
CCOC(=O)Nc1cnc(NCc2ccc(F)cc2)cc1C,–,–,–,–,–,–,53.8,–,–
CCOC(=O)Nc1ccc(NCc2ccc(SC(F)(F)F)cc2)nc1N,–,–,Dose-dependent effect,–,–,inactive,–,8,Activity (PC-12 [21]): Active; Activity [22]: 71%; viability at 0.3 µM (PC-12 [23]): 93%
CCOC(=O)Nc1ccc(NCc2ccc(OC(F)(F)F)cc2)nc1N,–,–,Dose-dependent effect,77,–,inactive,80.6,–,Activity (IMR90-c4 [24]): Active; Activity (PC-12 [5]): Dose-dependent effect
CCOC(=O)Nc1ccc(NCc2ccc(C(F)(F)F)nc2)nc1N,–,–,–,74,–,–,81.6,–,–
CCOC(=O)Nc1ccc(NCCc2ccc(F)cc2)nc1N,–,–,–,–,–,–,59.3,–,–
